According to ChEMBL document CHEMBL3526089, “Selective mechanism-based inactivation of CYP3A4 by CYP3cide (PF-04981517) and its utility as an in vitro tool for delineating the relative roles of CYP3A4 versus CYP3A5 in the metabolism of drugs” (Drug Metab Dispos, 2012):

Assays:
Assay type in all cases: ADME; call rule not given here
[1] = target: T1, Cytochrome P450 3A5 (Homo sapiens, UniProt P20815); assay: Inhibition of midazolam 1'-hydroxylase activity of human recombinant CYP3A5 harboring human P450 oxidoreductase and b5 assessed as decrease in enzyme activity preincubated for 30 mins by LC-MS/MS analysis
T1 sequence (P20815 whole entry): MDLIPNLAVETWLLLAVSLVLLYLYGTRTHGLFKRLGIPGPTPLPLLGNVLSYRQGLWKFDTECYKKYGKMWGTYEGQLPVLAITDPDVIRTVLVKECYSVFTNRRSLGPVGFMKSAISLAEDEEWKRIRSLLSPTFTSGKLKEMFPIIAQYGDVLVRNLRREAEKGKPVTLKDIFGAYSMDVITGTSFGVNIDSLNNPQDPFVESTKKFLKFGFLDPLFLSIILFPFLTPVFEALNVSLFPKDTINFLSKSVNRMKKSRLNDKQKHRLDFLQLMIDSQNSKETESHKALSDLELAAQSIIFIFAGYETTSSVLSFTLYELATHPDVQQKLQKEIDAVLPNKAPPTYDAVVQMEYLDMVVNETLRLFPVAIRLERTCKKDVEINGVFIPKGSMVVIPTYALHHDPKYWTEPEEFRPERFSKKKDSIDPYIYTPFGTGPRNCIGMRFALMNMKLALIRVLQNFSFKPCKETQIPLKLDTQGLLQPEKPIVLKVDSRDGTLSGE
Procedure, shortened: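 rCYP3A5 with POR and b5 (0.010 mg/ml for midazolam, 0.020 mg/ml for testosterone) preincubated 30 min at 37°C with 2 µM inhibitor, ±NADPH (1.3 mM), N=2. Mixture then diluted 10-fold into probe substrate at ~KM at 37°C. Activity expressed as percent of control remaining, reported as decrease in activity.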

[2] = Fraction unbound in human liver microsomes at 0.8 mg/ml
[3] = system: CYP3A5*1/*1; assay: Time dependent inhibition of CYP3A5*1/*1 in human liver microsomes assessed as midazolam 1'-hydroxylase activity at 0.56 uM after 10 mins by dilution method; details: liver microsomes (CYP3A5*1/*1 genotype), probe midazolam (1'-hydroxylation)
Procedure, shortened: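 Genotyped individual HLMs (0.1 mg/ml) preincubated at 37°C with CYP3cide (0–1.3 μM; 10 min in the two-donor study, 5 min in the 30-donor study), with or without 1.3 mM NADPH (N=3). Mixture diluted 20-fold into 23 μM midazolam for 6 min. 1'-OH-midazolam measured. Readout: % of vehicle/no-NADPH control activity.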

[4] = target: T1, Cytochrome P450 3A5; assay: Reversible inhibition of midazolam 1'-hydroxylase activity of human recombinant CYP3A5 harboring human P450 oxidoreductase and b5
Procedure, shortened: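 Recombinant CYP3A5 expressed in baculovirus, with P450 oxidoreductase and cytochrome b5 (P450:POR:b5 1:13:7). Enzyme at 0.010 mg/ml for midazolam 1'-hydroxylase and 0.020 mg/ml for testosterone 6β-hydroxylase. Each substrate at its experimentally derived KM. IC50 determined in duplicate.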

[5] = target: Cytochrome P450 2D6 (Homo sapiens, UniProt P10635); assay: Reversible inhibition of human CYP2D6 dextromethorphan O-demethylase activity
Sequence of Cytochrome P450 2D6 (P10635 whole entry): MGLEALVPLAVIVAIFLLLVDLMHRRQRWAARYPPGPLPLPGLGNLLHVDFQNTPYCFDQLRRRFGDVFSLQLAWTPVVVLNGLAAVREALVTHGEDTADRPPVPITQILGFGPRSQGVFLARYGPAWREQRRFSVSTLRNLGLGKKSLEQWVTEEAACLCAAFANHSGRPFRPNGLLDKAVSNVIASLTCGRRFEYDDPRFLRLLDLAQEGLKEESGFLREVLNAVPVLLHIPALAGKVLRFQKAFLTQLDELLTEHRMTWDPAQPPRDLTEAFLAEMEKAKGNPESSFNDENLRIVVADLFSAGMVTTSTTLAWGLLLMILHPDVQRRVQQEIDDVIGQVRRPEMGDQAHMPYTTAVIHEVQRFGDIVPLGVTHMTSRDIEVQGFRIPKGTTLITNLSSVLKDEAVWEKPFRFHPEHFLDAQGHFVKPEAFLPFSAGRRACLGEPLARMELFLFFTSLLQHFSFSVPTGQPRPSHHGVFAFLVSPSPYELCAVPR

[6] = Inhibition of CYP3A5*3/*3 in 5 mg/ml of human liver microsomes assessed as midazolam 1'-hydroxylase activity at 13 uM after 10 mins

Cc1ccc(-c2c(-c3nn(C)c4ncnc(N5CC[C@H](N6CCCCC6)C5)c34)cnn2C)cc1
Ki [1]: 2 µM
fraction unbound [2]: 0.56
inhibition at 10 min, 0.56 µM [3]: 0.4%
IC50 [4]: 17 µM
IC50 [5]: 71 µM
inhibition (INH) [6]: Active
